Results: ChEMBL document CHEMBL1156277, “Discovery of N-methyl-4-(4-methoxyanilino)quinazolines as potent apoptosis inducers. Structure-activity relationship of the quinazoline ring” (Bioorg Med Chem Lett, 2010)

Tests used:
T47D [1] = assay: Induction of apoptosis in human T47D cells assessed as caspase activation; assay type: functional, cell-based
Method in brief: (§1)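 Cell- and caspase-based HTS assay in human breast cancer T47D and human non-small cell lung cancer H1299 cells. Caspase-3 activation was read with fluorescent caspase-3 substrates and reported as EC50. Data are the mean of three or more experiments ± SEM.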

NCI-H1299 = assay: Induction of apoptosis in human H1299 cells assessed as caspase activation; assay type: functional, cell-based; method in brief: as §1
T47D [2] = assay: Selectivity ratio EC50 for human H1299 cells over EC50 for human T47D cells; assay type: functional
[3] = Ratio of AUC in brain to plasma in mouse at 2.5 mg/kg, iv; assay type: ADME, organism-based; parameters: dose 2.5 mg/kg, route intravenous; conditions: brain and plasma, read-out: Ratio AUC
Method in brief: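 Mice got a single intravenous dose. Compound levels in plasma from blood samples and in homogenized whole brain were determined by LC–MS/MS. Brain/plasma ratio was calculated from the areas under the concentration–time curves.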

[4] = Inhibition of tubulin polymerization

| EC50 (T47D [1]) [nM] | EC50 (NCI-H1299) [nM] | Kp [3] | IC50 [4] [nM] | SMILES | Selectivity ratio (T47D [2]) |
| --- | --- | --- | --- | --- | --- |
| 960 | 1400 | – | – | COc1ccc(N(C)c2nc(C)nc3ccc(NC(C)=O)cc23)cc1 | 1.5 |
| 15 | 21 | 1.8 | – | COc1ccc(N(C)c2nc(C)nc3ncccc23)cc1 | 1.4 |
| 450 | 1400 | – | – | COc1ccc(N(C)c2nc(C)nc3ccc(N(C)C)cc23)cc1 | 3.1 |
| 400 | 130 | – | – | COc1ccc(N(C)c2nc(C)nc3ccc([N+](=O)[O-])cc23)cc1 | 0.33 |
| 600 | 960 | – | 400 | COc1ccc(N(C)c2nccc3ccccc23)cc1 | 2 |
| 29 | 36 | 2.1 | – | COc1ccc(N(C)c2nc(C)nc3nccnc23)cc1 | 1.2 |
| 4 | 8 | – | 400 | COc1ccc(N(C)c2nc(C)nc3cccc(OC)c23)cc1 | 2 |
| – | 7 | – | 2000 | COc1ccc(N(C)c2nc(C)nc3ccccc23)cc1 [VERUBULIN] | – |
| 110 | 130 | – | – | COc1ccc(N(C)c2nc(C)nc3cc(N=[N+]=[N-])ccc23)cc1 | 1.2 |
| 780 | 570 | – | 2000 | COc1ccc(N(C)c2nc(C)nc3cc(N)ccc23)cc1 | 0.73 |
| 8 | 14 | 3.6 | – | COc1ccc(N(C)c2nc(C)nc3ccc(N)cc23)cc1 | 2 |
| 21 | 26 | 9.2 | – | COc1ccc(N(C)c2ccnc3ccccc23)cc1 | 2 |
| 17 | 45 | – | – | COc1ccc(N(C)c2nnnc3ccccc23)cc1 | 2 |

| SMILES | EC50 (T47D [1]) [nM] | EC50 (NCI-H1299) [nM] | Kp [3] | IC50 [4] [nM] | Selectivity ratio (T47D [2]) |
| --- | --- | --- | --- | --- | --- |
| COc1ccc(N(C)c2nc(C)nc3cc([N+](=O)[O-])ccc23)cc1 | > 10000 | > 10000 | – | – | 2 |
